Test results from PMC2211770 (The Journal of Experimental Medicine, 2004).
Residues, ends and D or L forms follow the SMILES beside them. *: point of attachment. Cbz = O=C(OCc1ccccc1)*; CH2F = FC*

Key:
[1] = molecular target: T1, Recombinant human caspase-3 (Homo sapiens, UniProt P42574); test: M867 potency against recombinant human caspase-3; type: biochemical
T1 sequence (P42574 29-175 limits assumed): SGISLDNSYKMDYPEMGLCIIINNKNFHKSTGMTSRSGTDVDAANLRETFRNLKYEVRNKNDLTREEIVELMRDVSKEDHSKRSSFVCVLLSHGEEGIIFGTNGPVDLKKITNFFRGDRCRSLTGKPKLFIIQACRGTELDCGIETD
T1 sequence (P42574 176-277 limits assumed): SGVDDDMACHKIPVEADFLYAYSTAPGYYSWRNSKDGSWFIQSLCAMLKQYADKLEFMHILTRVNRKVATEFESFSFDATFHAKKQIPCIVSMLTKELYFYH

[2] = molecular target: T2, Recombinant human caspase-1 (Homo sapiens, UniProt P29466); test: M867 potency against recombinant human caspase-1; type: biochemical
T2 sequence (P29466 120-297 limits assumed): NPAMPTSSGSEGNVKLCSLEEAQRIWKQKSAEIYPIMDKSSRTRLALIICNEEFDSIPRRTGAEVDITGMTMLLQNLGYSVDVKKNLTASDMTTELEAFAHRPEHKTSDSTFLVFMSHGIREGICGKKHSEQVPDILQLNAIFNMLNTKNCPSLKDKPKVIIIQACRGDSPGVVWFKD
T2 sequence (P29466 317-404 limits assumed): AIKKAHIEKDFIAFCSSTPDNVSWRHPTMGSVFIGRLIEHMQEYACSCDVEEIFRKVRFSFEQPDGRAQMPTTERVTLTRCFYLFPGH

[3] = system: DNA fragmentation in thymocytes; test: DNA fragmentation; type: in vivo, rat; conditions: for Percentage of subdiploid cells (±SE): thymus 24 h
In short: (§1)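 CLP then followed: the ligated cecum was pierced through and through with a 20-gauge cannula and a silk thread was left in place for leakage. Shams had the cecum exteriorized only. Rats got 1 c.c. saline s.c., then a 2 ml/kg i.v. bolus of vehicle or test compound and 2 ml/h/kg infusion for 24 h. In the titration, doses were 0–10 mg/kg/h with one rat per dose. Thymus taken 24 h post-surgery.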

[4] = molecular target: T3, Recombinant human caspase-6 (Homo sapiens, UniProt P55212); test: M867 potency against recombinant human caspase-6; type: biochemical
T3 sequence (P55212 24-179 limits assumed): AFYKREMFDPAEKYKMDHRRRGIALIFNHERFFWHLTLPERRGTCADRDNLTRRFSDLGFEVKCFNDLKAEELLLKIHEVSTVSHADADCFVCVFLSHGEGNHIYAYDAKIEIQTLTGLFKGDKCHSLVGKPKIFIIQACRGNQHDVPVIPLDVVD
T3 sequence (P55212 194-293 limits assumed): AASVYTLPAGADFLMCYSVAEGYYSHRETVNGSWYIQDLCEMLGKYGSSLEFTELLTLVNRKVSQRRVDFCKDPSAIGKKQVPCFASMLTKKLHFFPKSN

[5] = molecular target: T4, Recombinant human caspase-5 (Homo sapiens, UniProt P51878); test: M867 potency against recombinant human caspase-5; type: biochemical
T4 sequence (P51878 137-327 limits assumed): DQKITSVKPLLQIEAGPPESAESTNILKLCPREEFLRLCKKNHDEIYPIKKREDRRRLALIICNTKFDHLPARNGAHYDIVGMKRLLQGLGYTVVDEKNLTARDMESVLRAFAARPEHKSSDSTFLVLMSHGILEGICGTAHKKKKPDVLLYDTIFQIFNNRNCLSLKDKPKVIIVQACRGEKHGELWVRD
T4 sequence (P51878 347-434 limits assumed): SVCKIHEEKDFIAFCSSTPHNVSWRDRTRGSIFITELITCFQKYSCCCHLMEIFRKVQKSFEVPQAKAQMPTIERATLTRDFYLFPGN

[6] = system: αII-spectrin cleavage in thymocytes; test: αII-spectrin cleavage in the thymus of CLP-induced septic rats; type: in vivo, rat; conditions: for Spectrin cleavage OD (±SE): thymus 24 h
In short: as §1

[7] = molecular target: Recombinant human caspase-8 (Homo sapiens, UniProt Q14790); test: M867 potency against recombinant human caspase-8; type: biochemical
Sequence of Recombinant human caspase-8 (Q14790 217-374 limits assumed): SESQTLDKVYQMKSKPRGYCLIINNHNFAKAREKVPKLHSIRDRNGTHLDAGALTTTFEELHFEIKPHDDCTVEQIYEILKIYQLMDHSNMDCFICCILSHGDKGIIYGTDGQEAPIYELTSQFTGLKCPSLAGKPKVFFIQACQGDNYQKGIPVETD
Sequence of Recombinant human caspase-8 (Q14790 385-479 limits assumed): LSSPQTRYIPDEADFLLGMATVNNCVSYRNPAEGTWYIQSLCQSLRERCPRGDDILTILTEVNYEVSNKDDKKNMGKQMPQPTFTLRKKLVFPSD

[8] = molecular target: T5, Recombinant human caspase-10 (Homo sapiens, UniProt Q92851); test: M867 potency against recombinant human caspase-10; type: biochemical
T5 sequence (Q92851 220-415 limits assumed): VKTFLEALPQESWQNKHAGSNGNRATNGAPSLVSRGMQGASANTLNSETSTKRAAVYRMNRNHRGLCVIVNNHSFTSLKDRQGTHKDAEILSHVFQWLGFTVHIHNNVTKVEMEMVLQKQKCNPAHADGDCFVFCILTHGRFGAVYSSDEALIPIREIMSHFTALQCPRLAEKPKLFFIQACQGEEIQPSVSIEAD
T5 sequence (Q92851 416-521 limits assumed): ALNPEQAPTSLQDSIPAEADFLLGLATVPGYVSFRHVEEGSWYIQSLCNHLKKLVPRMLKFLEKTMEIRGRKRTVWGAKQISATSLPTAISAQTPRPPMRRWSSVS

caspase-3 processing = test: Caspase-3 Western blotting on thymus extracts of CLP rats dosed with M867; type: in vivo, rat; conditions: all M867 doses
In short: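 Female Sprague-Dawley rats (250–300 g) had CLP via a 20-gauge through-and-through cecal puncture with a silk wick. Test compound was given as an i.v. femoral catheter bolus (2 ml/kg) then infused at 0–10 mg/kg/h for 24 h (vehicle n = 6; n = 1 per dose). Thymus lysates (40 μg, heat-denatured) were run on 10–20% SDS-PAGE and probed with rabbit anti-caspase-3 (1:2,000) and HRP anti-rabbit, with chemiluminescent detection.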

[9] = Drug levels in plasma, blood and spleen of rats under continuous i.v. infusion; type: in vivo; conditions: rat, intravenous, 2 mg/kg/h
In short: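 Test compound was given to rats by continuous i.v. infusion after a 2 ml/kg bolus, delivered at 2 ml/h/kg for 24 h. Dose rates were 2 mg/kg/h for plasma and spleen levels, and 0.5 or 1.5 mg/kg/h for blood levels.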

[10] = system: basal apoptotic parameters; test: Basal apoptotic parameters in sham-operated animals; type: in vivo, rat; conditions: sham-operated animals (unpublished data)
[11] = molecular target: T6, Recombinant human caspase-2 (Homo sapiens, UniProt P42575); test: M867 potency against recombinant human caspase-2; type: biochemical
T6 sequence (P42575 170-325 limits assumed): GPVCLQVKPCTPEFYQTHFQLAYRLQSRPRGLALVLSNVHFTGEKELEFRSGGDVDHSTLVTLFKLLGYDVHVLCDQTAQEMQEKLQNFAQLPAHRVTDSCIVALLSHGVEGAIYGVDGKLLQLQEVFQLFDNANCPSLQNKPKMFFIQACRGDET
T6 sequence (P42575 348-452 limits assumed): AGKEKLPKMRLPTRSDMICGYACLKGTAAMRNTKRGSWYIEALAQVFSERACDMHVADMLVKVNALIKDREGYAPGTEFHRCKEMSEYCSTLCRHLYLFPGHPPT

[12] = molecular target: T7, Recombinant human caspase-7 (Homo sapiens, UniProt P55210); test: M867 potency against recombinant human caspase-7; type: biochemical
T7 sequence (P55210 24-198 limits assumed): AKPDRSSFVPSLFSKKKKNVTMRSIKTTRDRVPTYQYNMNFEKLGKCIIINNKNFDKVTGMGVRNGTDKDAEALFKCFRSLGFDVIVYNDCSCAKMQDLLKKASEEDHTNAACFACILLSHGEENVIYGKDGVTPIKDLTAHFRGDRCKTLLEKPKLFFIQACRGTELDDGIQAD
T7 sequence (P55210 207-303 limits assumed): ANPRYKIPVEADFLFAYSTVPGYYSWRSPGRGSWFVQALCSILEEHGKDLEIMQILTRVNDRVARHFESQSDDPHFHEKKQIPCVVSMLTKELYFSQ

[13] = molecular target: T8, Recombinant human caspase-4 (Homo sapiens, UniProt P49662); test: M867 potency against recombinant human caspase-4; type: biochemical
T8 sequence (P49662 81-270 limits assumed): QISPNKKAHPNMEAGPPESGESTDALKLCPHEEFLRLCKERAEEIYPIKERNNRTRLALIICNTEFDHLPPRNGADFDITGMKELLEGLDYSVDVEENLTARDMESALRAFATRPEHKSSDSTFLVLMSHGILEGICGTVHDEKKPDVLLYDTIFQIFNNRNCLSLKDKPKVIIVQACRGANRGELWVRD
T8 sequence (P49662 290-377 limits assumed): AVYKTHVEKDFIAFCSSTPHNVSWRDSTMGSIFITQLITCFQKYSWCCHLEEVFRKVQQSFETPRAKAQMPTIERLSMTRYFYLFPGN

[14] = system: DNA fragmentation in cultured primary rat thymocytes; test: DNA fragmentation; type: cell-based
In short: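 Thymocytes were cultured for 24 h at 10 × 10^6 cells/ml in CytoSF4 plus l-glutamine and antibiotics, with test compound at a range of concentrations. Cells fixed 30 min on ice in 70% EtOH and stained in PBS/0.1% Triton X-100/RNase A/25 μg/ml PI. Subdiploid DNA by flow cytometry, 20,000 events, duplicate samples, debris gated out on forward scatter. IC50 by 4-parameter fit.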

[15] = system: αII-spectrin cleavage in cultured primary rat thymocytes; test: αII-spectrin cleavage in cultured primary rat thymocytes; type: cell-based; conditions: read-out: IC50 spectrin, average of two to four experiments (single for zVAD-fmk and M808)
In short: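 Rat thymocytes, isolated by tissue grinding in cold PBS/glucose/glutamine/1% FBS and filtered, were kept 24 h at 10 × 10^6 cells/ml in CytoSF4 with l-glutamine and antibiotics over a test compound concentration series. The read-out is the caspase-3-generated p120 αII-spectrin neoepitope. IC50 from a 4-parameter curve fit.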

[16] = crude extrapolation, septic rats (Fig. 4)
[17] = septic rats, continuous i.v. infusion

## CCCCCN(C)CC(=O)[C@H](CC(=O)O)NC(=O)[C@H](CC)n1cc(C(C)(C)C)nc(NCc2nonc2C)c1=O [M867, (3S)-3-({(2S)-2-[5-tert-butyl-3-{[(4-methyl-1,2,5-oxadiazol-3-yl)methyl]amino}-2-oxopyrazin-1(2H)-yl]butanoyl}amino)-5-[methyl(pentyl)amino]-4-oxopentanoic acid]
[1]
  Ki: 1.4 nM
[2]
  Ki: 107 nM
[3]; CLP rats, i.v. infusion over 24 h after CLP, first experiment (Fig. 2 D, n = 10)
  reduction of DNA fragmentation in thymocytes: 57%
[3]; CLP rats, first experiment (n = 10; vehicle 25.12, sham 1.23)
  Percentage of subdiploid cells (±SE): 11.61 ± 2.95%
[3]; CLP rats, second experiment (n = 4-5; vehicle 33.49, sham 0.37)
  Percentage of subdiploid cells (±SE): 13.25 ± 4.70%
[3]; [16]
  in vivo IC50 DNA fragmentation: 2 mg/kg/h
[3]; experimental peritonitis, rats
  drug levels needed to inhibit DNA cleavage compared with αII-spectrin cleavage: fourfold
[3]; [17]
  doses fully inhibiting DNA fragmentation: above 5 mg/kg/h
[3]; septic rats, doses up to 10 mg/kg/h
  effect on DNA fragmentation in dose titration: almost abrogated
[4]
  Ki: 3440 nM
[5]
  Ki: 805 nM
[6]; CLP rats, i.v. infusion over 24 h after CLP, first experiment (Fig. 2 C, n = 10)
  reduction of αII-spectrin cleavage in thymocytes: 88%
[6]; CLP rats, first experiment (n = 10; vehicle 0.97, sham 0.21)
  Spectrin cleavage OD (±SE): 0.30 ± 0.01 OD
[6]; CLP rats, second experiment (n = 4-5; vehicle 0.58, sham 0.12)
  Spectrin cleavage OD (±SE): 0.18 ± 0.01 OD
[6]; [16]
  in vivo IC50 αII-spectrin cleavage: 0.5 mg/kg/h
[6]; septic rats, 2 mg/kg/h
  inhibition of αII-spectrin cleavage: almost complete inhibition
[6]; [17]
  doses achieving abolition of αII-spectrin cleavage: below 2 mg/kg/h
[7]
  Ki: 4030 nM
[8]
  Ki: 29500 nM
caspase-3 processing
  caspase-3 processing: processed equally well
[9]; plasma
  concentration at 24 h: 650 ± 180 nM
[9]; spleen
  concentration at 24 h: 370 ± 100 nM
[10]
  effect on basal apoptotic parameters: no effect
[11]
  Ki: > 100000 nM
[12]
  Ki: 8.9 nM
[13]
  Ki: 495 nM
[14]; 0.1 μM, cultured thymocytes
  effect on DNA fragmentation: without affecting

## COC(=O)C[C@H](NC(=O)[C@H](C)NC(=O)[C@@H](NC(=O)OCc1ccccc1)C(C)C)C(=O)CF [zVAD-fmk, zVAD-fluoromethyl ketone, reference compound] (Cbz-Val-Ala-Asp(OMe)-CH2F)
[15]
  IC50: 600 nM
[14]; read-out: IC50 subdiploid, cultured rat thymocytes, average of two to four experiments (single for zVAD-fmk and M808)
  IC50: 25000 nM
